These results are taken from ChEMBL document CHEMBL1221395, “Synthesis, anticancer activity and mitochondrial mediated apoptosis inducing ability of 2,5-diaryloxadiazole-pyrrolobenzodiazepine conjugates” (Bioorg Med Chem, 2010).

Data set [1] has as its system A-375. Kind of data set: Cell cycle arrest in human A375 cells assessed as accumulation at Sub-G1 phase after 24 hrs by FACS flow cytometry. Also on record: concentration or dose not given beside the values.
A short description of data set [2]: Lipophilicity, log P of the compound. Type of data set: physicochemical. As to conditions: octanol/water.
Data set [3] in a line: Cytotoxicity against human Gurav cells after 24 hrs by WST-1 assay. Type of data set: functional. (In general: Formazan colour is commonly taken as a measure of viable cells.)
In data set [4] the test system is A-375. Kind of data set: Induction of apoptosis in human A375 cells assessed as increase in Bax protein level at 4 uM after 24 hrs by Western blotting. Type of data set: functional, cell-based. The method in brief:
(§1)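 A375 cells treated at 4 µM for 24 h. Lysates cleared at 12,000 rpm for 10 min, and protein quantified by Bradford. 30 µg per lane run on 12% SDS-PAGE and transferred to PVDF. Blocked 2 h in TBST with 5% blocking powder. Primary antibody overnight at 4 °C, HRP secondary (1:2000) 1 h at room temperature. β-actin used as loading control; untreated cells as control.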
A general note: In western blotting, separated proteins are transferred to a membrane and probed.

A further data set relates to COLO 205. The data set can be described thus: Cytotoxicity against human COLO205 cells after 24 hrs by SRB assay. The conditions noted are these: COLO 205, 24 h. A general note: In SRB staining, fixed cells bind dye roughly in proportion to their protein.
Another data set has as its system Calf thymus DNA. The data set can be described thus: Binding affinity to calf thymus DNA assessed as change in melting temperature after 18 hrs. In kind it is nucleic-acid assay. As to conditions: Bos taurus. The method in brief: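 Thermal melting with duplex CT-DNA (100 µM in phosphate) and ligand (20 µM), added from methanol stock, [PBD]/[DNA] 1:5, in 10 mM sodium phosphate + 1 mM EDTA, pH 7.00; incubated at 37 °C for 18 h. A260 monitored while heating at 1 °C/min over 40–90 °C. Tm taken from d(A260)/dT maxima, corrected for methanol; ΔTm = Tm(DNA+ligand) − Tm(DNA alone); at least three determinations.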

Data set [5] concerns A-375. The data set can be described thus: Cell cycle arrest in human A375 cells assessed as accumulation at G2/M phase after 24 hrs by FACS flow cytometry. Further details: concentration or dose not given beside the values.
For a further data set, the system named is ZR-75-1. The data set can be described thus: Cytotoxicity against human ZR-75-1 cells by SRB assay.
Data set [6] deals with A-375. Kind of data set: Induction of apoptosis in human A375 cells assessed as increase in cytochrome C protein level at 4 uM after 24 hrs by Western blotting. Type of data set: functional, cell-based. The method in brief:
as §1

The test system of the next data set is A2780. Kind of data set: Cytotoxicity against human A2780 cells by SRB assay.
The next data set has as its system KB. The data set can be described thus: Cytotoxicity against human KB cells after 24 hrs by SRB assay.
A further data set relates to MCF7. The data set can be described thus: Cytotoxicity against human MCF7 cells by sulforhodamine B assay.
Another data set relates to PC-3. The data set can be described thus: Cytotoxicity against human PC3 cells after 24 hrs by WST-1 assay. Type of data set: functional. As to conditions: PC-3, 24 h.
Data set [7] has as its system A-375. Kind of data set: Cell cycle arrest in human A375 cells assessed as accumulation at S phase after 24 hrs by FACS flow cytometry. Also on record: concentration or dose not given beside the values.
Data set [8] is described as follows: Cytotoxicity against human DWD cells by SRB assay.
The test system of data set [9] is A-375. The data set can be described thus: Induction of apoptosis in human A375 cells assessed as increase in PARP protein level at 4 uM after 24 hrs by Western blotting. Type of data set: functional, cell-based. The procedure, abridged:
as §1

The test system of data set [10] is A-375. The data set can be described thus: Cell cycle arrest in human A375 cells assessed as accumulation at G1 phase after 24 hrs by FACS flow cytometry. Further details: concentration or dose not given beside the values.
A further data set concerns HOP-62. Kind of data set: Cytotoxicity against human HOP62 cells after 24 hrs by WST-1 assay. In kind it is functional. As to conditions: HOP-62, 24 h.
The subject of a further data set is A549. The data set can be described thus: Cytotoxicity against human A549 cells after 24 hrs by WST-1 assay. In kind it is functional. As to conditions: A549, 24 h.
The test system of data set [11] is A-375. Kind of data set: Induction of apoptosis in human A375 cells assessed as increase in Caspase 3 activation at 4 uM after 24 hrs by fluorimetry. Type of data set: functional, cell-based. The procedure, abridged: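 A375 cells exposed to 4 µM compound. Cell lysate incubated with DEVD-AFC substrate, with or without DEVD-CHO inhibitor, at 37 °C for 1 h in a fluorescent caspase-3 kit. Fluorescence read at excitation 400 nm, emission 505 nm.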

The test system of a further data set is SiHa. The data set can be described thus: Cytotoxicity against human SiHa cells after 24 hrs by SRB assay.

In general, logP refers to the decadic logarithm of the partition coefficient of the neutral form, usually between octanol and water. As usually defined, the GI50 is the concentration that inhibits growth by half. As usually defined, the ΔTm is the change in melting temperature against a reference sample.

Each structure is given as a SMILES string. Active and inactive are the calls of the source. No cut-off for these calls is given here.

Consider `COc1ccc(-c2nnc(-c3cc(OC)c(OC)c(OC)c3)o2)cc1OCCCCCOc1cc2c(cc1OC)C(=O)N1CCC[C@H]1C=N2`, for which the Activity in the data set on A-375 [1] came to 13.76%; in the data set on A-375 [5] it was 2.34%; in the data set on A-375 [7], 10.4%; in the data set with A-375 [10] it was 73.5%. The logP in data set [2] was 4.53. The GI50 in [3] is < 100 nM; in the data set with COLO 205 it was 120 nM; in the data set on ZR-75-1, 120 nM; in the data set on A2780, < 100 nM; with KB, < 100 nM; in the data set on MCF7, < 100 nM. Moreover, the GI50 with PC-3 was 150 nM; in [8], < 100 nM; in the data set on HOP-62, < 100 nM; with A549 it was 140 nM; with SiHa, < 100 nM. Further, the outcome in the data set on A-375 [4], in the data set with A-375 [6], in the data set on A-375 [9] and with A-375 [11] was Active. Also, the ΔTm with Calf thymus DNA came out at 1.6 °C.
Compound `COc1ccc(-c2nnc(-c3cc(OC)c(OC)c(OC)c3)o2)cc1OCCCCOc1cc2c(cc1OC)C(=O)N1CCC[C@H]1C=N2` registered a logP in data set [2] of 4.13. In addition, the GI50 is < 100 nM in [3]; < 100 nM in the data set with COLO 205; 160 nM in the data set on ZR-75-1; < 100 nM in the data set with A2780; < 100 nM with KB; 150 nM with MCF7. Further, the GI50 with PC-3 was 160 nM; in data set [8] it was 120 nM; with HOP-62, 130 nM; in the data set on A549 it was < 100 nM; with SiHa it was 130 nM. For the same compound, in the data set with Calf thymus DNA, the ΔTm was 2.1 °C.
Consider `COc1ccc(-c2nnc(-c3ccc(F)cc3)o2)cc1OCCCCOc1cc2c(cc1OC)C(=O)N1CCC[C@H]1C=N2`, for which the logP in data set [2] was 4.78. Also, the GI50 was 100 nM in data set [3]; 150 nM in the data set with COLO 205; 170 nM with ZR-75-1; < 100 nM in the data set with A2780; < 100 nM in the data set on KB; 160 nM in the data set with MCF7. For the same compound, the GI50 with PC-3 was 170 nM; in data set [8] it was 130 nM; in the data set on HOP-62, 150 nM; with A549 it was 290 nM; with SiHa, < 100 nM. Besides, in the data set on Calf thymus DNA, the shift in melting temperature (ΔTm) is 2.5 °C.
Take `COc1ccc(-c2nnc(-c3cc(OC)c(OC)c(OC)c3)o2)cc1OCCCOc1cc2c(cc1OC)C(=O)N1CCC[C@H]1C=N2`: in [2], the logP worked out at 3.76. For the same compound, the GI50 in data set [3] is 140 nM; with COLO 205 it was < 100 nM; in the data set on ZR-75-1, 120 nM; with A2780, 140 nM; with KB it was 140 nM; in the data set on MCF7 it was < 100 nM. The GI50 was 140 nM in the data set on PC-3; < 100 nM in data set [8]; 170 nM in the data set on HOP-62; 110 nM in the data set on A549; 180 nM with SiHa. In addition, the ΔTm with Calf thymus DNA turned out to be 1.9 °C.
Compound `COc1ccc(-c2nnc(-c3ccc(OC)c(OCCCOc4cc5c(cc4OC)C(=O)N4CCC[C@H]4C=N5)c3)o2)cc1OC` gave a logP in data set [2] of 3.92. For the same compound, the GI50 in [3] is 110 nM; in the data set with COLO 205, < 100 nM; in the data set on ZR-75-1, < 100 nM; in the data set with A2780, 110 nM; in the data set with KB it was 110 nM; in the data set on MCF7, < 100 nM. For the same compound, the GI50 is < 100 nM in the data set with PC-3; < 100 nM in [8]; 130 nM with HOP-62; < 100 nM in the data set on A549; 150 nM in the data set with SiHa. In the data set on Calf thymus DNA, the ΔTm is 1.5 °C.
Regarding `COc1ccc(-c2nnc(-c3ccc(F)cc3)o2)cc1OCCCCCOc1cc2c(cc1OC)C(=O)N1CCC[C@H]1C=N2`, in data set [2], the logP amounted to 5.17. Further, the GI50 in [3] is < 100 nM; with COLO 205, < 100 nM; in the data set on ZR-75-1 it was 150 nM; in the data set with A2780, < 100 nM; in the data set on KB, < 100 nM; in the data set with MCF7 it was 120 nM. Besides, the GI50 with PC-3 is 160 nM; in data set [8], < 100 nM; in the data set on HOP-62 it was 120 nM; in the data set with A549, 140 nM; in the data set with SiHa, 120 nM. The ΔTm with Calf thymus DNA stood at 1.8 °C.
As to `COc1ccc(-c2nnc(-c3ccc(C(F)(F)F)cc3)o2)cc1OCCCCCOc1cc2c(cc1OC)C(=O)N1CCC[C@H]1C=N2`, the logP in data set [2] stood at 5.84. The GI50 in data set [3] was < 100 nM; in the data set with COLO 205, 110 nM; in the data set on ZR-75-1, 110 nM; in the data set with A2780, < 100 nM; with KB it was 110 nM; with MCF7, < 100 nM. The GI50 in the data set on PC-3 is 130 nM; in data set [8] it was < 100 nM; in the data set on HOP-62, 130 nM; in the data set on A549 it was < 100 nM; in the data set on SiHa, 120 nM. Further, in the data set with Calf thymus DNA, the ΔTm stood at 1.7 °C.
With `COc1ccc(-c2nnc(-c3ccc(C(F)(F)F)cc3)o2)cc1OCCCCOc1cc2c(cc1OC)C(=O)N1CCC[C@H]1C=N2`, the logP in [2] was determined as 5.44. The GI50 in [3] turned out to be 140 nM; in the data set with COLO 205 it was 160 nM; in the data set on ZR-75-1, 120 nM; in the data set on A2780, 140 nM; in the data set with KB, 150 nM; in the data set on MCF7 it was 140 nM. For the same compound, the GI50 with PC-3 was 160 nM; in [8] it was 150 nM; in the data set on HOP-62, 160 nM; with A549, 110 nM; in the data set with SiHa it was 170 nM. The ΔTm in the data set on Calf thymus DNA is 2.1 °C.
In the case of `COc1ccc(-c2nnc(-c3ccc(F)cc3)o2)cc1OCCCOc1cc2c(cc1OC)C(=O)N1CCC[C@H]1C=N2`, the Activity is reported as 6.79% with A-375 [1], 5.06% in the data set on A-375 [5], 14.14% in the data set on A-375 [7] and 74% in the data set on A-375 [10]. Further, the logP in data set [2] is 4.39. For the same compound, the GI50 in data set [3] is 160 nM; with COLO 205, < 100 nM; in the data set on ZR-75-1, < 100 nM; in the data set on A2780 it was 140 nM; with KB, 150 nM; with MCF7 it was < 100 nM. In addition, the GI50 with PC-3 was < 100 nM; in data set [8] it was < 100 nM; with HOP-62, 160 nM; in the data set with A549 it was 150 nM; in the data set with SiHa, 170 nM. The outcome in the data set on A-375 [4], in the data set with A-375 [6], in the data set on A-375 [9] and in the data set with A-375 [11] was Active. The ΔTm in the data set with Calf thymus DNA amounted to 2 °C.
Compound `COc1ccc(-c2nnc(-c3ccc(OC)c(OCCCCOc4cc5c(cc4OC)C(=O)N4CCC[C@H]4C=N5)c3)o2)cc1OC` came in with a logP in [2] of 4.28. Further, the GI50 in [3] was < 100 nM; with COLO 205, < 100 nM; in the data set with ZR-75-1, 120 nM; with A2780, < 100 nM; with KB, 110 nM; in the data set with MCF7 it was < 100 nM. Also, the GI50 in the data set on PC-3 is 130 nM; in [8], < 100 nM; in the data set on HOP-62, 130 nM; in the data set with A549 it was < 100 nM; in the data set with SiHa it was 130 nM. The ΔTm with Calf thymus DNA stood at 2.3 °C.
